Assay results: ChEMBL document CHEMBL1133683, “beta-Turned dipeptoids as potent and selective CCK(1) receptor antagonists” (J Med Chem, 2000)

What was measured:
[1] = biological target: T1, Cholecystokinin receptor type A (Rattus norvegicus, UniProt P30551); test: In vitro inhibition of [3H]propionyl-CCK-8 binding to rat pancreatic membranes at Cholecystokinin type A receptor.; assay type: cell membranes, Membrane
T1 sequence (P30551 whole entry): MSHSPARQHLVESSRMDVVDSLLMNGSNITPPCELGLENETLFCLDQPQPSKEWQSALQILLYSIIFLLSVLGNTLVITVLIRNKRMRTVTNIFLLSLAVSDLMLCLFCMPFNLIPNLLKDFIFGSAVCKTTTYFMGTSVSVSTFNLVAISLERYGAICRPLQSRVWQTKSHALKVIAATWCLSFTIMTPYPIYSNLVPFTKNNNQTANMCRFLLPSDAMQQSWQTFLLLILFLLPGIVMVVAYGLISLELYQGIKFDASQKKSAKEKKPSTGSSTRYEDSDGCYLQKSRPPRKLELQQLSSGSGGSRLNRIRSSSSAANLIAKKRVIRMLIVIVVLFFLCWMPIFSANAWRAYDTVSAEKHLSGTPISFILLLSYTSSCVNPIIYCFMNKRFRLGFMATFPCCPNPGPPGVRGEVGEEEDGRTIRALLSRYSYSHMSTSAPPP
How it was run: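 Rat pancreas homogenized in Pipes-HCl pH 6.5 with 30 mM MgCl2 and spun twice (50000g, 10 min, 4 °C). Membranes (0.2 mg protein/tube) incubated with 0.5 nM [3H]pCCK-8 in the same buffer plus bacitracin and soybean trypsin inhibitor (0.2 mg/mL each), 120 min at 25 °C. Nonspecific binding defined with 1 μM CCK-8. Seven concentrations in duplicate, ≥3 experiments, mean ± SEM.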

[2] = biological target: T2, Gastrin/cholecystokinin type B receptor (Rattus norvegicus, UniProt P30553); test: In vitro inhibition of [3H]propionyl-CCK-8 binding to rat cerebral cortex membranes at Cholecystokinin type B receptor.; assay type: cell membranes, Membrane
T2 sequence (P30553 whole entry): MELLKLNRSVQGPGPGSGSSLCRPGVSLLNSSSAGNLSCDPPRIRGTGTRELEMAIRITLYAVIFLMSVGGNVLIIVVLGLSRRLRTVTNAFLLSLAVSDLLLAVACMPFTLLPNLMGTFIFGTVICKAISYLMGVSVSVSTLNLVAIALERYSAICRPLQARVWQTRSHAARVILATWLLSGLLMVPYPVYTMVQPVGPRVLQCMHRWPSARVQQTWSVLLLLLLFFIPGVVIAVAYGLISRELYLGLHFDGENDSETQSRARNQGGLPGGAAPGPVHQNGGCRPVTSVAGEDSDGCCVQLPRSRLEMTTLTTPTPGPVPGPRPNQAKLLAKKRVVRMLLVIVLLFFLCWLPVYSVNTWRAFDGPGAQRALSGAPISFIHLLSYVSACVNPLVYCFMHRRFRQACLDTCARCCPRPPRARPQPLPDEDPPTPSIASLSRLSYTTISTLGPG
How it was run: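 Rat cerebral cortex homogenized in 50 mM Tris-HCl pH 7.4 with 5 mM MgCl2 and spun twice (100000g, 35 min, 4 °C). Membranes (0.45 mg protein/tube) incubated with 1 nM [3H]pCCK-8 in the same buffer plus bacitracin 0.2 mg/mL, 60 min at 25 °C. Nonspecific binding defined with 1 μM CCK-8. Seven test concentrations in duplicate, at least three experiments, mean ± SEM.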

[3] = species: Rattus norvegicus; test: Inhibition of CCK-8-stimulated amylase release from pancreatic acinar cells; assay type: functional, cell-based
How it was run: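 Pancreatic acini prepared by collagenase digestion (70 U/mL, three 10-min incubations at 37 °C under O2). Acini incubated 30 min at 37 °C under pure O2 with agitation. Amylase release was stimulated by 0.1 nM CCK-8 and expressed as percent of acinar amylase released. Percent inhibition was calculated across increasing drug concentrations, and IC50 is given with a range.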

| Compound | IC50 [1] [nM] | IC50 [2] [nM] | IC50 [3] [nM] |
| --- | --- | --- | --- |
| O=C(O)C[C@@H](Cc1ccccc1)NC(=O)[C@H]1Cc2c([nH]c3ccccc23)[C@@H]2C[C@@H](NC(=O)OCc3ccccc3)C(=O)N12 | > 1000 | > 10000 |  |
| O=C(O)C[C@H](Cc1ccccc1)NC(=O)[C@H]1Cc2c([nH]c3ccccc23)[C@@H]2C[C@@H](NC(=O)OCc3ccccc3)C(=O)N12 | 97.8 | > 10000 |  |
| O=C(N[C@H]1C[C@@H]2c3[nH]c4ccccc4c3C[C@@H](C(=O)N[C@H](Cc3ccccc3)C(=O)O)N2C1=O)OCc1ccccc1 | 54.6 | > 10000 |  |
| O=C(O)C[C@H](Cc1ccccc1)NC(=O)[C@@H]1Cc2c([nH]c3ccccc23)[C@H]2C[C@H](NC(=O)OCc3ccccc3)C(=O)N21 |  | > 10000 |  |
| NC(=O)[C@H](Cc1ccccc1)NC(=O)[C@@H]1Cc2c([nH]c3ccccc23)[C@H]2C[C@H](NC(=O)OCc3ccccc3)C(=O)N21 | > 1000 | > 10000 |  |
| COC(=O)[C@H](Cc1ccccc1)NC(=O)[C@@H]1Cc2c([nH]c3ccccc23)[C@H]2C[C@H](NC(=O)OCc3ccccc3)C(=O)N21 | 47.5 | > 10000 |  |
| CN1C(=O)[C@@H](NC(=O)c2cc3ccccc3[nH]2)N=C(c2ccccc2)c2ccccc21 [DEVAZEPIDE] |  |  | 2.5 |
| O=C(N[C@H]1C[C@@H]2c3[nH]c4ccccc4c3C[C@@H](C(=O)N[C@@H](Cc3ccccc3)C(=O)O)N2C1=O)OCc1ccccc1 | 4.7 | > 10000 | 6 |
| COC(=O)[C@@H](Cc1ccccc1)NC(=O)[C@@H]1Cc2c([nH]c3ccccc23)[C@H]2C[C@H](NC(=O)OCc3ccccc3)C(=O)N21 | > 1000 | > 10000 |  |
| COC(=O)C[C@H](Cc1ccccc1)NC(=O)[C@H]1Cc2c([nH]c3ccccc23)[C@@H]2C[C@@H](NC(=O)OCc3ccccc3)C(=O)N12 | > 1000 | > 10000 |  |

The next lines start with results.

| IC50 [1] [nM] | IC50 [2] [nM] | Compound | IC50 [3] [nM] |
| --- | --- | --- | --- |
| > 1000 | > 10000 | NC(=O)[C@@H](Cc1ccccc1)NC(=O)[C@@H]1Cc2c([nH]c3ccccc23)[C@H]2C[C@H](NC(=O)OCc3ccccc3)C(=O)N21 |  |
| > 1000 | > 10000 | COC(=O)[C@@H](Cc1ccccc1)NC(=O)[C@H]1Cc2c([nH]c3ccccc23)[C@@H]2C[C@@H](NC(=O)OCc3ccccc3)C(=O)N12 |  |
| > 1000 | 3720 | O=C(N[C@@H]1C[C@H]2c3[nH]c4ccccc4c3C[C@H](C(=O)N[C@H](Cc3ccccc3)C(=O)O)N2C1=O)OCc1ccccc1 |  |
| 450 | 5630 | COC(=O)[C@H](Cc1ccccc1)NC(=O)[C@H]1Cc2c([nH]c3ccccc23)[C@@H]2C[C@@H](NC(=O)OCc3ccccc3)C(=O)N12 |  |
| 1.73 | 202 | O=C(N[C@@H]1C[C@H]2c3[nH]c4ccccc4c3C[C@H](C(=O)N[C@@H](Cc3ccccc3)C(=O)O)N2C1=O)OCc1ccccc1 | 1.2 |
|  | 2700 | O=C(O)C[C@@H](Cc1ccccc1)NC(=O)[C@@H]1Cc2c([nH]c3ccccc23)[C@H]2C[C@H](NC(=O)OCc3ccccc3)C(=O)N21 |  |
| > 1000 | 4910 | COC(=O)C[C@@H](Cc1ccccc1)NC(=O)[C@H]1Cc2c([nH]c3ccccc23)[C@@H]2C[C@@H](NC(=O)OCc3ccccc3)C(=O)N12 |  |
